Experimental data taken from ChEMBL document CHEMBL1144695, “Synthesis and evaluation of novel polyaminocarboxylate-based antitumor agents” (J Med Chem, 2008).

Columns and labels:
[1] = tested on: HT-29; test: Cytotoxicity against human HT29 cells after 72 hrs by MTS assay; format: functional, cell-based; settings: HT-29, 72 h
Summary of the method: (§1)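 Cells attached 24 h before dosing: HeLa at 2000 cells/well in MEM with 10% FBS, and HT29 at 5000 cells/well in RPMI-1640 with 10% FBS. At least five serial dilutions were added for 72 h at 37 °C in 5% CO2. MTS/PMS was then added for 3 h and absorbance read at 490 nm, relative to untreated solvent controls. Runs were at least triplicate, and IC50 came from nonlinear regression.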

[2] = tested on: HeLa; test: Cytotoxicity against human HeLa cells after 72 hrs by MTS assay; format: functional, cell-based; summary of the method: as §1
[3] = tested on: MRC5; test: Induction of proliferation in human MRC5 cells; format: functional; parameters: unit: fraction of untreated control
Summary of the method: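 Normal MRC-5 lung fibroblasts were grown in EMEM with 10% FBS, seeded at 5000 cells/well and allowed 24 h to attach. Chelators at 50 µM were given for 72 h at 37 °C in 5% CO2. Read-out was MTS/PMS for 3 h, with absorbance at 490 nm expressed as a fraction of untreated solvent controls. Runs were at least triplicate.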

Row | Compound | IC50 [1] | IC50 [2] | Activity [3]
1 | O=C(O)CNC(Cc1ccc([N+](=O)[O-])cc1)CN1CCN(CC(=O)O)CCN(CC(=O)O)CC1 (stereo unspecified) | 5 µM | 7.1 µM | 2
2 | O=C(O)CNC(Cc1ccc(Nc2ccc([N+](=O)[O-])c3nonc23)cc1)CN1CCN(CC(=O)O)CCN(CC(=O)O)CC1 (stereo unspecified) | – | – | 2
3 | O=C(O)CNCCN1CCN(CC(=O)O)CCN(CC(=O)O)CC1 | 4.7 µM | 5.7 µM | 2
4 | O=C(O)CN1CCN(CC(=O)O)CCN(CC(Cc2ccc([N+](=O)[O-])cc2)N(CC(=O)O)CC(=O)O)CC1 (stereo unspecified) | 45.7 µM | > 100 µM | –
5 | O=C(O)CN1CCN(CCN(CC(=O)O)Cc2ccc([N+](=O)[O-])cc2)CCN(CC(=O)O)CC1 | 6.8 µM | 8.4 µM | 2
6 | O=C(O)CN1CCN(CCN(CC(=O)O)CC(=O)O)CCN(CC(=O)O)CC1 | 7.3 µM | – | 2
7 | O=C(O)CN1CCN(CCN(CC(=O)O)Cc2ccccc2)CCN(CC(=O)O)CC1 | 2.6 µM | 4.4 µM | 2
8 | CC(=O)N(O)CCCCCNC(=O)CCC(=O)N(O)CCCCCNC(=O)CCC(=O)N(O)CCCCCN [DEFEROXAMINE] | 36.1 µM | > 50 µM | –
9 | O=C(O)CN(CCN(CC(=O)O)CC(=O)O)CCN(CC(=O)O)CC(=O)O [PENTETIC ACID] | 39.1 µM | 264 µM | –
